Source: ChEMBL document CHEMBL1275598, “In vitro activity of ceftaroline against community-associated methicillin-resistant, vancomycin-intermediate, vancomycin-resistant, and daptomycin-nonsusceptible Staphylococcus aureus isolates” (2010)

Experiments:
Type in all cases: functional
Staphylococcus aureus [1] = experiment: Antimicrobial activity against vancomycin-intermediate Staphylococcus aureus assessed as susceptible isolates by microdilution method
Method in brief: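 CLSI broth microdilution in cation-adjusted Mueller-Hinton broth. MIC is the lowest concentration well with no visible growth, read by eye. Isolates were classed susceptible from CLSI breakpoints. S. aureus ATCC 29213 and E. faecalis ATCC 29212 were used as MIC control strains.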

Staphylococcus aureus [2] = experiment: Antimicrobial activity against vancomycin intermediate Staphylococcus aureus NRS-22 expressing SCCmec type 2 element by microdilution method
Method in brief: (§1)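 MIC by broth microdilution in cation-adjusted Mueller-Hinton broth, following CLSI guidelines; antibiotic powders reconstituted per CLSI. Read visually as the lowest drug concentration well with no visible growth. S. aureus ATCC 29213 and E. faecalis ATCC 29212 served as control strains. CA-MRSA: hospital patients culture-positive within 48 h of admission. DNSSA: patient blood isolates. VISA: obtained from the NARSA program.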

Staphylococcus aureus [3] = experiment: Antimicrobial activity against vancomycin intermediate Staphylococcus aureus NRS-19 expressing SCCmec type 2 element by microdilution method; method in brief: as §1
Staphylococcus aureus [4] = experiment: Antimicrobial activity against vancomycin-intermediate Staphylococcus aureus by microdilution method
Method in brief: (§2)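 Broth microdilution per CLSI in cation-adjusted Mueller-Hinton broth. Antibiotic powders were reconstituted per CLSI. The MIC was read visually as the lowest drug concentration with no visible growth. S. aureus ATCC 29213 and E. faecalis ATCC 29212 served as control strains. VISA and VRSA isolates came from the NARSA program.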

Staphylococcus aureus [5] = experiment: Antimicrobial activity against vancomycin intermediate Staphylococcus aureus NRS-403 expressing SCCmec type 2 element by microdilution method; method in brief: as §1
Staphylococcus aureus [6] = experiment: Antimicrobial activity against vancomycin intermediate Staphylococcus aureus NRS-26 expressing SCCmec type 2 element by microdilution method; method in brief: as §1
Staphylococcus aureus [7] = experiment: Antimicrobial activity against community-acquired methicillin-resistant Staphylococcus aureus by microdilution method; method in brief: as §1
Staphylococcus aureus [8] = experiment: Antimicrobial activity against vancomycin-resistant Staphylococcus aureus by microdilution method; method in brief: as §2
Staphylococcus aureus [9] = experiment: Antimicrobial activity against vancomycin intermediate Staphylococcus aureus NRS-68 expressing SCCmec type 2 element by microdilution method; method in brief: as §1
Staphylococcus aureus [10] = experiment: Antimicrobial activity against vancomycin intermediate Staphylococcus aureus NRS-27 expressing SCCmec type 2 element by microdilution method; method in brief: as §1
Staphylococcus aureus [11] = experiment: Bactericidal activity against vancomycin-resistant Staphylococcus aureus assessed as antibiotic concentration that reduced the number of viable cells by =>99.9% by colony count method; conditions: for MBC: Staphylococcus aureus
Method in brief: (§3)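 MBC per CLSI following microdilution in cation-adjusted Mueller-Hinton broth. Defined as the concentration giving ≥99.9% reduction in viable cells, judged from colony counts of the growth control well against Pearson rejection-value tables. CA-MRSA isolates were hospital patients' isolates with positive MRSA culture within 48 h of admission.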

Staphylococcus aureus [12] = experiment: Antimicrobial activity against vancomycin intermediate Staphylococcus aureus NRS-17 expressing SCCmec type 2 element by microdilution method; method in brief: as §1
Staphylococcus aureus [13] = experiment: Antimicrobial activity against vancomycin intermediate Staphylococcus aureus NRS-73 expressing SCCmec type 4d element by microdilution method; method in brief: as §1
Staphylococcus aureus [14] = experiment: Antimicrobial activity against daptomycin-nonsusceptible Staphylococcus aureus by microdilution method; method in brief: as §1
Staphylococcus aureus [15] = experiment: Bactericidal activity against vancomycin-intermediate Staphylococcus aureus assessed as antibiotic concentration that reduced the number of viable cells by =>99.9% by colony count method; conditions: for MBC: Staphylococcus aureus
Method in brief: (§4)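 MBC per CLSI guidelines. It was taken as the antibiotic concentration giving ≥99.9% reduction in viable cells, based on colony counts from the growth control well and rejection values from Pearson's tables.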

Staphylococcus aureus [16] = experiment: Bactericidal activity against community-acquired methicillin-resistant Staphylococcus aureus assessed as antibiotic concentration that reduced the number of viable cells by =>99.9% by colony count method; conditions: for MBC: Staphylococcus aureus; method in brief: as §3
Staphylococcus aureus [17] = experiment: Antimicrobial activity against vancomycin intermediate Staphylococcus aureus NRS-402 expressing SCCmec type 2 element by microdilution method; method in brief: as §1
Staphylococcus aureus [18] = experiment: Bactericidal activity against daptomycin-nonsusceptible Staphylococcus aureus assessed as antibiotic concentration that reduced the number of viable cells by =>99.9% by colony count method; method in brief: as §4
Staphylococcus aureus [19] = experiment: Antimicrobial activity against daptomycin-nonsusceptible Staphylococcus aureus assessed as susceptible isolates by microdilution method
Method in brief: (§5)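 MICs by CLSI broth microdilution in cation-adjusted Mueller-Hinton broth, read visually as the lowest concentration with no visible growth. Percentages of susceptible or resistant isolates assigned using CLSI breakpoints. Isolates: CA-MRSA (n = 92, positive within 48 h of admission) and DNSSA (n = 7, blood).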

Staphylococcus aureus [20] = experiment: Antimicrobial activity against vancomycin resistant Staphylococcus aureus VRS-8 expressing SCCmec element by microdilution method; method in brief: as §2
Staphylococcus aureus [21] = experiment: Antimicrobial activity against vancomycin resistant Staphylococcus aureus VRS-9 expressing SCCmec type 2 element by microdilution method; method in brief: as §2
Staphylococcus aureus [22] = experiment: Antimicrobial activity against vancomycin intermediate Staphylococcus aureus NRS-118 expressing SCCmec type 1 element by microdilution method; method in brief: as §1
Staphylococcus aureus [23] = experiment: Antimicrobial activity against vancomycin resistant Staphylococcus aureus VRS-7 expressing SCCmec element by microdilution method; method in brief: as §2
Staphylococcus aureus [24] = experiment: Antimicrobial activity against vancomycin-resistant Staphylococcus aureus assessed as susceptible isolates by microdilution method
Method in brief: (§6)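 CLSI broth microdilution MICs in cation-adjusted Mueller-Hinton broth, read visually as the lowest concentration with no visible growth. Percent of isolates classed susceptible or resistant was assigned using CLSI breakpoints.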

Staphylococcus aureus [25] = experiment: Antimicrobial activity against community-acquired methicillin-resistant Staphylococcus aureus assessed as resistant isolates by microdilution method; method in brief: as §5
Staphylococcus aureus [26] = experiment: Antimicrobial activity against vancomycin intermediate Staphylococcus aureus NRS-404 expressing SCCmec type 2 element by microdilution method; method in brief: as §1
Staphylococcus aureus [27] = experiment: Antimicrobial activity against vancomycin resistant Staphylococcus aureus VRS-10 expressing SCCmec type 2 element by microdilution method; method in brief: as §2
Staphylococcus aureus [28] = experiment: Antimicrobial activity against vancomycin resistant Staphylococcus aureus VRS-5 expressing SCCmec type 2 element by microdilution method; method in brief: as §2
Staphylococcus aureus [29] = experiment: Antimicrobial activity against vancomycin intermediate Staphylococcus aureus NRS-3 expressing SCCmec type 2 element by microdilution method; method in brief: as §1
Staphylococcus aureus [30] = experiment: Antimicrobial activity against vancomycin resistant Staphylococcus aureus VRS-6 expressing SCCmec type 2 element by microdilution method; method in brief: as §2
Staphylococcus aureus [31] = experiment: Antimicrobial activity against vancomycin-intermediate Staphylococcus aureus assessed as resistant isolates by microdilution method; method in brief: as §6
Staphylococcus aureus [32] = experiment: Antimicrobial activity against vancomycin resistant Staphylococcus aureus VRS-3 expressing SCCmec type 4 element by microdilution method; method in brief: as §2
Staphylococcus aureus [33] = experiment: Antimicrobial activity against vancomycin resistant Staphylococcus aureus VRS-1 expressing SCCmec type 2 element by microdilution method; method in brief: as §2
Staphylococcus aureus [34] = experiment: Antimicrobial activity against vancomycin-resistant Staphylococcus aureus assessed as resistant isolates by microdilution method; method in brief: as §6
Staphylococcus aureus [35] = experiment: Antimicrobial activity against vancomycin resistant Staphylococcus aureus VRS-2 expressing SCCmec type 2 element by microdilution method; method in brief: as §2
Staphylococcus aureus [36] = experiment: Antimicrobial activity against daptomycin-nonsusceptible Staphylococcus aureus assessed as resistant isolates by microdilution method; method in brief: as §5
Staphylococcus aureus [37] = experiment: Antimicrobial activity against community-acquired methicillin-resistant Staphylococcus aureus assessed as susceptible isolates by microdilution method; method in brief: as §5
Staphylococcus aureus [38] = experiment: Antimicrobial activity against vancomycin resistant Staphylococcus aureus VRS-4 expressing SCCmec type 4 element by microdilution method; method in brief: as §2

CC(=O)NC[C@H]1CN(c2ccc(N3CCOCC3)c(F)c2)C(=O)O1 [LINEZOLID]
4 µg/mL: MBC50 (Staphylococcus aureus [15])
>8 µg/mL: MBC90 (Staphylococcus aureus [15]) | MBC50 (Staphylococcus aureus [18])
1 µg/mL: MIC (Staphylococcus aureus [2]) | MIC (Staphylococcus aureus [3]) | MIC (Staphylococcus aureus [5]) | MIC (Staphylococcus aureus [6]) | MIC (Staphylococcus aureus [9]) | MIC (Staphylococcus aureus [10]) | MIC (Staphylococcus aureus [12]) | MIC (Staphylococcus aureus [13]) | MIC (Staphylococcus aureus [14]) | MIC (Staphylococcus aureus [20]) | MIC (Staphylococcus aureus [21]) | MIC (Staphylococcus aureus [22]) | MIC (Staphylococcus aureus [23])
> 8 µg/mL: MBC (Staphylococcus aureus [11])
1.48 µg/mL: MIC (Staphylococcus aureus [14]; Staphylococcus aureus, read-out: MIC)
0.5 µg/mL: MIC (Staphylococcus aureus [17])
> 1 µg/mL: MBC (Staphylococcus aureus [15])
> 4 µg/mL: MBC (Staphylococcus aureus [16])
2 µg/mL: MIC50 (Staphylococcus aureus [4]) | MIC90 (Staphylococcus aureus [4]) | MIC50 (Staphylococcus aureus [7]) | MIC90 (Staphylococcus aureus [7]) | MIC50 (Staphylococcus aureus [8]) | MIC90 (Staphylococcus aureus [8]) | MIC50 (Staphylococcus aureus [14]; Staphylococcus aureus)
100%: Activity (Staphylococcus aureus [1]) | Activity (Staphylococcus aureus [19])

CN[C@H](CC(C)C)C(=O)N[C@H]1C(=O)N[C@@H](CC(N)=O)C(=O)N[C@H]2C(=O)N[C@H]3C(=O)N[C@H](C(=O)N[C@H](C(=O)O)c4cc(O)cc(O)c4-c4cc3ccc4O)[C@H](O)c3ccc(c(Cl)c3)Oc3cc2cc(c3O[C@@H]2O[C@H](CO)[C@@H](O)[C@H](O)[C@H]2O[C@H]2C[C@](C)(N)[C@H](O)[C@H](C)O2)Oc2ccc(cc2Cl)[C@H]1O [VANCOMYCIN]
8 µg/mL: MIC90 (Staphylococcus aureus [4]) | MIC (Staphylococcus aureus [26]) | MIC (Staphylococcus aureus [29]) | MIC (Staphylococcus aureus [12]) | MBC90 (Staphylococcus aureus [15]) | MIC (Staphylococcus aureus [17]) | MIC (Staphylococcus aureus [22])
> 64 µg/mL: MIC (Staphylococcus aureus [27]) | MIC50 (Staphylococcus aureus [8]) | MIC90 (Staphylococcus aureus [8]) | MIC (Staphylococcus aureus [28]) | MBC (Staphylococcus aureus [11]) | MIC (Staphylococcus aureus [30]) | MIC (Staphylococcus aureus [33]) | MIC (Staphylococcus aureus [20]) | MIC (Staphylococcus aureus [38]) | MIC (Staphylococcus aureus [21]) | MIC (Staphylococcus aureus [23])
0%: Activity (Staphylococcus aureus [24]) | Activity (Staphylococcus aureus [25]) | Activity (Staphylococcus aureus [31]) | Activity (Staphylococcus aureus [36])
32 µg/mL: MIC (Staphylococcus aureus [32]) | MIC (Staphylococcus aureus [35])
1 µg/mL: MIC50 (Staphylococcus aureus [7]) | MIC90 (Staphylococcus aureus [7]) | MBC (Staphylococcus aureus [15]) | MBC50 (Staphylococcus aureus [16]) | MBC90 (Staphylococcus aureus [16])
0.5 µg/mL: MBC (Staphylococcus aureus [16])
4 µg/mL: MIC50 (Staphylococcus aureus [4]) | MBC50 (Staphylococcus aureus [15])
100%: Activity (Staphylococcus aureus [34]) | Activity (Staphylococcus aureus [37]) | Activity (Staphylococcus aureus [19])
>64 µg/mL: MBC50 (Staphylococcus aureus [11]) | MBC90 (Staphylococcus aureus [11])
2 µg/mL: MIC50 (Staphylococcus aureus [14]; Staphylococcus aureus) | MBC50 (Staphylococcus aureus [18]) | MBC (Staphylococcus aureus [18]; Staphylococcus aureus, read-out: MBC)
13%: Activity (Staphylococcus aureus [1])
